B1: tRNA (parent)
chain: GUUCCGUUGGCGUAAUGGUAACGCGUCUCCCUCCUAAGGAGAAGACUGCGGGUUCGAGUCCCGUACGGAACG

Among the data in the RNAGym collection of RNA variant scans (doi:10.1126/science.aae0568) are yeast fitness values, retold here.

Fewer inactive variants are shown than the library holds.

This data set covers variants of B1. As to the kind of experiment: yeast fitness relative to wild type (ratio to wild type); higher = fitter; tRNA-Arg(CCU), competitive growth, 37 C, YPD. Summed up: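 Genotype frequency changes were the basis for Darwinian fitness relative to wild type. The frequencies came from 100-nucleotide paired-end sequencing of gene amplicons from the start population and each end population of pooled yeast strains with tRNA-Arg(CCU) gene variants at the native locus. Competition ran in YPD at 37°C for 24 hours in six replicates, genotypes needed ≥ 100 starting reads, and estimates < 0.5 were set to 0.5.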
In the case of U26G G51C G58C, the yeast fitness worked out at 0.54.
Consider U26G C29G A45C, for which the yeast fitness is at most 0.5.
The value for U26C G67U was 0.696; that for U26C U32A C34U G38C G51A C60U C62U was at most 0.5.
U26C C30U U59A A69U: the yeast fitness is at most 0.5.
In the case of U26C C60A, the yeast fitness was 0.572.
In the case of U26C C29A A36C, the yeast fitness was at most 0.5.
The figure for U26C G51A is 0.774; for C27A A45U C49U G67C it is at most 0.5; for U26G C27G A57C it is 0.558.
U26C A36C C62A: the yeast fitness is at most 0.5.
For C27G A57G U59G, the yeast fitness was at most 0.5.
The figure for C27G A40U G68C is 0.523.
With C27A C55G, the yeast fitness is 0.646.
For U26C C49G, the yeast fitness worked out at 0.842.
For C27G A43U, the yeast fitness stood at 0.604.
As to C27G A42C C49G C61G, the yeast fitness came to 0.669.
On to C27A A37U C61U, for which the yeast fitness is at most 0.5.
Take U26C C27G A40C: the yeast fitness was at most 0.5.
U26G U64C: the yeast fitness is 0.878.
Regarding C27A A69U, the yeast fitness worked out at 0.846.
The figure for U26G A70U is 0.896; for U26C G56C it is 0.697.
Take U26C U64A: the yeast fitness was determined as 0.699.
Regarding U26C C30A C49U, the yeast fitness is 0.533.
Regarding C27A C31A G52A G58C C62A, the yeast fitness was at most 0.5.
For U26G A45G C46U U53G G63A C66U A69U, the yeast fitness was at most 0.5.
For C27A C34G A42G G50A, the yeast fitness was at most 0.5.
The figure for U26C C27G A69C is at most 0.5; for C27A U28C C29G it is 0.633.
Take C27A U59G: the yeast fitness amounted to 0.778.
C27A U59C: the yeast fitness worked out at 0.883.
For the variant C27A U28A G41A G48A, the yeast fitness amounted to 0.75.
Take C27G A40G C62U A65U: the yeast fitness was at most 0.5.
Regarding U26C A57G, the yeast fitness is 0.984.
As for U26C A57U, the yeast fitness is 0.793.
As for C27G A45G C61U A69U, the yeast fitness was at most 0.5.
With U26A U28A C30G, the yeast fitness was determined as 0.584.
For U26C C30G C61U, the yeast fitness is at most 0.5.
On to C27G C29U A37U, for which the yeast fitness was at most 0.5.
With U26C C30U C61A, the yeast fitness stood at 0.571.
Consider U26C G39A U59A C60G C62U, for which the yeast fitness was at most 0.5.
Consider C27A U35C A42U, for which the yeast fitness is at most 0.5.
The figure for U26C C46A U47G G50A C61A G67A is at most 0.5; for C27A U32G G51A G56C it is at most 0.5; for C27G A45U C55A it is at most 0.5.
In the case of U26C U54C, the yeast fitness was 0.887.
For U26A U54A C55U, the yeast fitness was at most 0.5.
U26G C31U C55U: the yeast fitness came to 0.564.
For the variant U26C U35G G50A C62U, the yeast fitness is at most 0.5.
Consider C27A C49G, for which the yeast fitness is 0.876.
As for U26G C34G A37C C66A, the yeast fitness is at most 0.5.
For the variant C27A A42G G44C C66U, the yeast fitness was at most 0.5.
As for U26C U47A, the yeast fitness was 0.721.
With C27A C60U A69G, the yeast fitness is at most 0.5.
On to C27A C46A G63A, for which the yeast fitness was 0.714.
Turning to C27A U32C A42C C46U C62U, the yeast fitness was at most 0.5.
As to C27A G56C C66G, the yeast fitness is at most 0.5.
As to U26G C27U C49U C66U, the yeast fitness was 0.577.
The figure for U26C G56C A65G is at most 0.5.
For the variant C27G C29U C49U, the yeast fitness was at most 0.5.
In the case of C27G A45U G56C, the yeast fitness came to 0.531.
The figure for U26A G67A is 0.905; for C27A A40G A69U it is 0.582.
The value for U26C U32C was 0.874.
The figure for C27A U54C C66A is at most 0.5; for C27A A42U it is 0.702; for U26A U64A it is 0.788.
U26C C31U A43G: the yeast fitness stood at 1.12.
Consider C27A C31A, for which the yeast fitness is 0.758.
As for U26G U53A G56C G63A, the yeast fitness is at most 0.5.
For C27G A37C G48C C55A G63A, the yeast fitness turned out to be 0.526.
In the case of U26G C46A A65G, the yeast fitness amounted to 0.682.
In the case of U26C U32C A70G, the yeast fitness came out at 0.659.
For the variant C27A C46A C66U, the yeast fitness stood at 0.704.
With U26G C30U U32G G52C, the yeast fitness is at most 0.5.
With C27A A65G C66U, the yeast fitness turned out to be 0.772.
Consider C27A G50A A69U, for which the yeast fitness worked out at 0.566.
Consider C27A C30A, for which the yeast fitness amounted to 0.766.
For U26C A42C, the yeast fitness is 0.828.
Regarding U26C A42U, the yeast fitness was found to be 1.01.
The figure for C27A C55U C66A is at most 0.5.
The figure for U26C C30G C34A C62U is at most 0.5.
U26G C29A A42C: the yeast fitness was 0.586.
Take C27A A36G C49U A70U: the yeast fitness is at most 0.5.
As to C27A, the yeast fitness came to 0.997.
In the case of C27G, the yeast fitness turned out to be 0.644.
As for U26A G63A G68C A69G, the yeast fitness is at most 0.5.
For the variant U26C C61G C62G, the yeast fitness is at most 0.5.
The value for U26C A42C U54A was at most 0.5.
Take C27A A37G U53A: the yeast fitness is at most 0.5.
The value for C27A U32A C61G U64C was at most 0.5; that for U26C A42U A69C was 0.669; that for C27G C29U C49U A70U was at most 0.5.
As for U26C C27G C34G G67A, the yeast fitness is at most 0.5.
On to U26C A37G G67C, for which the yeast fitness came out at 0.614.
On to C27A A40C A45U A57U, for which the yeast fitness is at most 0.5.
Consider C27A G38U A45G G48C, for which the yeast fitness is at most 0.5.
Take C27A A36G G68A: the yeast fitness was at most 0.5.
Consider C27A G38A, for which the yeast fitness came to 0.798.
C27A G58A C66G: the yeast fitness stood at 0.512.
The figure for U26G C31G A40C C49U C66A is 0.587; for C27A G44C G50C it is 0.639; for U26C A40G it is 1.03.
In the case of C27G A36U G39C, the yeast fitness was determined as 0.526.
Regarding C27A C31U A36U A45C, the yeast fitness was at most 0.5.
With C27G A37G, the yeast fitness turned out to be 0.678.
C27G A37U: the yeast fitness turned out to be 0.591.
Regarding U26C C31G, the yeast fitness was determined as 0.875.
The value for U26C C31U was 1.07.
As for C27A C34G A40G, the yeast fitness worked out at 0.666.
As for C27A A57C C62U, the yeast fitness worked out at 0.531.
Turning to U26C G56C A57C A70U, the yeast fitness was at most 0.5.
The value for C27A A43U U64C was 0.628; that for C27A C30A A45C G56C C60U G68U was at most 0.5; that for U26A U28C C30G was at most 0.5.
Turning to U26C C46U, the yeast fitness amounted to 0.928.
The figure for U26C C46A is 0.882; for U26C C46G it is 0.894.
The figure for C27A U28C C29G A65U is at most 0.5.
For the variant C27A C29G, the yeast fitness is 0.702.
The figure for U26C C27G A40C C66U is at most 0.5; for U26C G58A it is 1; for C27G A36C G48C it is at most 0.5.
In the case of U26C A42U G56A, the yeast fitness was 0.651.
As for C27G A43G C60A, the yeast fitness is at most 0.5.
Consider U26G C29U A65U, for which the yeast fitness is at most 0.5.
As to U26C C55U, the yeast fitness stood at 0.617.
Take U26C A40C C46U A65G G68C: the yeast fitness is at most 0.5.
Consider U26C C33G A42C C49G G58C C62G, for which the yeast fitness is 0.616.
The figure for C27A G52A U54A is at most 0.5; for C27G A37U C49G it is at most 0.5; for U26C C27U C62A it is 0.658.
Turning to C27G A40U U59C, the yeast fitness is 0.543.
As for C27A G56C, the yeast fitness amounted to 0.627.
For U26A U54A G58A, the yeast fitness was at most 0.5.
Regarding U26G G56A, the yeast fitness was 0.919.
The value for U26C A45C was 0.857; that for U26G G51A was 0.598; that for C27G A37C A42G G48C U59C was 0.533.
The value for U26G C61U G67A was at most 0.5; that for U26C A70G was 0.915.
The figure for U26G A37G G51C is 0.801; for U26C C31U C49G it is 0.622.
On to U26C A37U, for which the yeast fitness came to 0.702.
Take U26C A36C: the yeast fitness stood at 0.559.
The figure for U26G C62U is 0.842; for U26G C62G it is 0.755.
For the variant U26C C66A, the yeast fitness is 0.631.
The value for U26C C30U G44C G51A C61U was at most 0.5; that for U26A U47A C61A was at most 0.5.
The figure for U26C C29A G67C is at most 0.5; for C27G A65U A70G it is 0.575.
For C27A C30G A42C C61G, the yeast fitness worked out at 1.01.
In the case of U26C A37U U47C U54A, the yeast fitness was at most 0.5.
The figure for C27G A42C G63C is at most 0.5.
For C27A G56C A70U, the yeast fitness was at most 0.5.
U26C C33G A42U: the yeast fitness is at most 0.5.
Turning to C27A U35C A37U C49U C55U C60G A65C, the yeast fitness was at most 0.5.
Regarding U26C A37U A45U G63A, the yeast fitness was at most 0.5.
Turning to C27G C29G A40U A45C A57U, the yeast fitness was at most 0.5.
In the case of C27G C30G A40G C49A A65U, the yeast fitness is at most 0.5.
As for C27A U28C A37C, the yeast fitness is at most 0.5.
As to U26C C27G C33G A37U G41A A57G C62G, the yeast fitness was at most 0.5.
Take C27A C61G A69G: the yeast fitness is at most 0.5.
The value for U26C U35C A37U was at most 0.5; that for U26C U35C A37G was 0.528.
